According to publication PMC2932756 (Chemico-biological interactions, 2010):

Experiments:
[1] = tested on: tyrosinase; test: Tyrosinase mediated GSH depletion assay; type: biochemical, Mushroom; conditions: for Tyrosinase GSH depletion (2 h): 100 μM phenolic agent, 200 μM GSH, tyrosinase/O2, 37 °C
[2] = tested on: SK-MEL-28 melanoma cells; test: MTT cell viability assay, IC50; type: cell-based, human
[3] = Partition coefficient, distribution coefficient and water solubility
[4] = no reference given; cited from earlier work
[5] = tested on: tyrosinase; test: Rate of AA and NADH oxidation by tyrosinase/O2; type: biochemical, Mushroom
[6] = tested on: SK-MEL-28 cells; test: Mitochondrial membrane potential; type: cell-based, human
Procedure, shortened: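 SK-MEL-28 cells seeded at 160,000/well in 6-well plates in MEM and left overnight; cyclosporin A 15 μM or ethylenediamine 1 mM added 24 h before test compound (15-50 μM; controls 1% DMSO). After 48 h, TMRM added for 30 min at 37 °C in the dark. Cells detached with versene, pelleted, resuspended in PBS. Flow cytometry on 10,000 events; arithmetic mean fluorescence, triplicates.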

[7] = tested on: oral cancer cells; conditions: read-out: IC50, cytotoxicity; 48 h; cited from earlier work
[8] = tested on: amelanotic SK-MEL-24 cells; test: MTT cell viability assay, SK-MEL-24; type: cell-based, human; conditions: CAPE 15 μM, 48 h
[9] = tested on: B16-F0 melanoma cells; test: MTT cell viability assay, B16-F0; type: cell-based, murine; conditions: CAPE 15 μM, 48 h
Procedure, shortened: (§1)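 24-well plates, 40,000 cells/well (SK-MEL-5 4,000/well) in 400 μL medium with 10% FBS, 24 h adhesion. Media: MEM Alpha for SK-MEL-5, MeWo and C32; DMEM for B16-F0 and B16-F10; McCoy's 5A for Saos-2; Leibovitz's L-15 for SW-620; RPMI for PC-3. Test compound 15 μM for 48 h; MTT 4 h, DMSO solubilisation for 2 h in the dark, A570. Viability relative to each line's untreated control.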

[10] = tested on: SK-MEL-5 melanoma cells; test: MTT cell viability assay, SK-MEL-5; type: cell-based, human; conditions: CAPE 15 μM, 48 h
Procedure, shortened: as §1

[11] = tested on: SV40 transformed keratinocytes; conditions: read-out: IC50, inhibition of proliferation; 48 h; cited from earlier work
[12] = tested on: B16-F10 melanoma cells; test: MTT cell viability assay, B16-F10; type: cell-based, murine; conditions: CAPE 15 μM, 48 h
Procedure, shortened: as §1

[13] = biological target: T1, horseradish peroxidase (HRP) (Armoracia rusticana, UniProt P00433); test: Rate of AA and NADH oxidation by HRP/H2O2; type: biochemical
T1 sequence (P00433 31-338 limits assumed): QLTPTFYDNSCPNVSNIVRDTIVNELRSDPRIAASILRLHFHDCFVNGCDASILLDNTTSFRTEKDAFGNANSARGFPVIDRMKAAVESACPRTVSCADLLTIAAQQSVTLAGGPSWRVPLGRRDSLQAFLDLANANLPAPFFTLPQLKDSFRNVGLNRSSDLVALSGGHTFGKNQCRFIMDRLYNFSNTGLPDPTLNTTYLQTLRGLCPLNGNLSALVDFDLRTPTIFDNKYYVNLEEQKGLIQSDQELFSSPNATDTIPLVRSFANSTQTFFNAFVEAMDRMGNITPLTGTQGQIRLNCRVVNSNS

[14] = tested on: MeWo melanoma cells; test: MTT cell viability assay, MeWo; type: cell-based, human; conditions: CAPE 15 μM, 48 h
Procedure, shortened: as §1

[15] = tested on: CYP2E1 induced rat liver microsomes; test: GSH depletion by rat liver P450 microsomal preparation/NADPH/O2; conditions: CYP2E1 pyrazole induced microsomes, 2 h incubation
[16] = tested on: melanocytic SK-MEL-28 cells; test: Intracellular GSH measurement, SK-MEL-28; type: cell-based, human; conditions: 2 h
Procedure, shortened: (§2)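 Cells from 90-95% confluent cultures seeded at 1 million cells/mL in MEM Alpha with 10% FBS in 24-well plates, 3 h at 37 °C, then given 1 mL medium with test compound (15-200 μM) for 1, 2 or 3 h. Detached with trypsin-EDTA, lysed with 3% sulphosalicylic acid, spun at 14,000 rpm and 4 °C for 10 min; supernatant diluted 10-fold. GSH by DTNB/NADPH (0.3 mM)/GSSG reductase recycling, A405 every 30 s over 4 min.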

[17] = tested on: amelanotic C32 melanoma cells; test: Reactive oxygen species; type: cell-based, human; conditions: CAPE 15-300 μM
Procedure, shortened: (§3)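 Cells seeded at 40,000/well in black 96-well plates, 24 h at 37 °C. Medium replaced with 2′,7′-dichlorofluorescein diacetate, then test compound added; fluorescence read from the moment of addition (ex 485, em 535 nm). In SK-MEL-28 only: dicoumarol 10 μM, 1-bromoheptane 75 μM, cyclosporin A 15 μM or trifluoperazine 15 μM included. Six replicates averaged.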

[18] = tested on: amelanotic C32 cells; test: MTT cell viability assay, C32; type: cell-based, human; conditions: CAPE 15 μM, 48 h
Procedure, shortened: as §1

[19] = tested on: SK-MEL-28 melanoma cells; test: MTT assay using biochemical modulators in SK-MEL-28 melanoma cells; type: cell-based, human; conditions: 48 h
Procedure, shortened: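 SK-MEL-28 cells in MEM Alpha with 10% FBS, 40,000/well in 24-well plates, 24 h to adhere. DMSO-dissolved modulators (1-bromoheptane 75 μM, dicoumarol 10 μM, cyclosporin A 15 μM, trifluoperazine 15 μM) added 20 min before test compound. Viability by MTT 48 h after compound addition: 4 h with dye, DMSO solubilisation for 2 h in the dark, A570.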

[20] = UV-VIS spectroscopy, stability of CAPE alone in solution; type: physicochemical; conditions: CAPE 100 μM alone, phosphate buffer pH 7.4
Procedure, shortened: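 Test compound 100 μM alone in 0.1 M phosphate buffer, pH 7.4, containing 1 mM DETAPAC; UV-visible spectrum recorded as the no-enzyme control for spectra of enzymatic oxidation, which were taken every two minutes.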

[21] = tested on: human leukemia HL-60 cells; conditions: read-out: IC50, growth arrest; 48 h; cited from earlier work
[22] = tested on: osteosarcoma (Saos-2) cells; test: MTT cell viability assay, Saos-2; type: cell-based, human; conditions: CAPE 15 μM, 48 h
Procedure, shortened: as §1

[23] = tested on: melanocytic SK-MEL-28 melanoma cells; test: Reactive oxygen species; type: cell-based, human
Procedure, shortened: as §3

[24] = tested on: prostate (PC-3) cells; test: MTT cell viability assay, PC-3; type: cell-based, human; conditions: CAPE 15 μM, 48 h
Procedure, shortened: as §1

[25] = tested on: SK-MEL-28 cells; test: MTT assay in tyrosinase shRNA transfected SK-MEL-28 cells; type: cell-based, human; conditions: CAPE 15 μM, 48 h
Procedure, shortened: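 SK-MEL-28 cells seeded at 160,000/well in 6-well plates; after 24 h transfected with tyrosinase shRNA clone (FuGENE6). 24 h later, untransfected, tyrosinase-shRNA and non-specific shRNA cells given test compound 15 μM for a further 48 h. Viability by MTT: 4 h with dye, DMSO solubilisation for 2 h at room temperature in the dark, A570. Three experiments averaged.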

[26] = tested on: SK-MEL-28 melanoma cells; test: Apoptosis assay; type: cell-based, human; conditions: CAPE 15 μM, 48 h
Procedure, shortened: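 SK-MEL-28 cells seeded at 160,000/well in 6-well plates in MEM and left overnight to attach; some wells transfected with tyrosinase shRNA3 or non-specific shRNA for 24 h. Treated with test compound 15 μM (controls 1% DMSO) for 48 h. Cells detached with versene, washed in PBS, pelleted, stained with annexin V-FITC plus PI in binding buffer for 15 min. Flow cytometry on 10,000 events; annexin+ cells (PI− or PI+) counted apoptotic; triplicates.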

[27] = tested on: colorectal adenocarcinoma (SW-620) cells; test: MTT cell viability assay, SW-620; type: cell-based, human; conditions: CAPE 15 μM, 48 h
Procedure, shortened: as §1

[28] = tested on: amelanotic C32 melanoma cells; test: Intracellular GSH measurement, C32; type: cell-based, human; conditions: 2 h
Procedure, shortened: as §2

O=C(O)C=Cc1ccc(O)cc1 [4-HCA, 4-hydroxycinnamic acid]
Tyrosinase GSH depletion (2 h) [1]: 16±3%
LD50 (day 2) SK-MEL-28 ([2]; MTT assay, 48 h incubation): 4.4 mM

O=C(O)CCc1ccc(O)cc1 [4-HPP, 4-hydroxypropionic acid]
Tyrosinase GSH depletion (2 h) [1]: 42±2%
LD50 (day 2) SK-MEL-28 ([2]; MTT assay, 48 h incubation): 1.5 mM

O=C(O)/C=C/c1ccc(O)c(O)c1 [CA, caffeic acid]
water solubility relative to CAPE ([3]; from LogW): 45 fold
ionized at physiological pH ([3]; pH 7.4): more than 99%
Tyrosinase GSH depletion (2 h) [1]: 200±6%
pKa value of the carboxylic moiety [4]: 4.62
LD50 (day 2) SK-MEL-28 ([2]; MTT assay, 48 h incubation): 2.3 mM

O=C(/C=C/c1ccc(O)c(O)c1)OCCc1ccccc1 [CAPE, Caffeic Acid Phenylethyl Ester]
ionized at physiological pH ([3]; pH 7.4): not significantly ionized
lipid solubility relative to caffeic acid (antilog LogD) ([3]; pH 7.4): 40,000 fold
Tyrosinase GSH depletion (2 h) [1]: 82±6%
GSH depleted per mole of CAPE, tyrosinase/O2 ([1]; 2 h incubation): 0.8 mole GSH per mole of CAPE
Rate of NADH oxidation by tyrosinase/O2 ([5]; CAPE 100 μM, tyrosinase 5 U/mL, NADH 200 μM, pH 7.4): 10 nM (AA and NADH depletion)/CAPE (μM)/tyrosinase (U/mL)/min
Rate of NADH oxidation by tyrosinase/O2 in the presence of GSH ([5]; with GSH 200 μM): 0.08 nM GSH depletion/CAPE (μM)/tyrosinase (U/mL)/min
decrease in mitochondrial membrane potential ([6]; CAPE 15 μM): 17±1%
decrease in mitochondrial membrane potential in the presence of CS ([6]; CAPE 15 μM + CS 15 μM): 8±1%
decrease in mitochondrial membrane potential in the presence of ethylenediamine ([6]; CAPE 15 μM + ethylenediamine 1 mM): 4±1%
decrease in mitochondrial membrane potential ([6]; CAPE 30 μM): 20±2%
decrease in mitochondrial membrane potential in the presence of CS ([6]; CAPE 30 μM + CS 15 μM): 12±1%
decrease in mitochondrial membrane potential in the presence of ethylenediamine ([6]; CAPE 30 μM + ethylenediamine 1 mM): 10±1%
IC50 [7]: 75 µM
cell viability [8]: 81±7%
LD50 (day 2) SK-MEL-28 / IC50 (48 h) ([2]; MTT assay, 48 h incubation): 15 µM
toxicity relative to caffeic acid, based on IC50 (48 h) ([2]; SK-MEL-28): 153 fold
cell viability [9]: 58±6%
cell viability [10]: 57±3%
IC50 [11]: 7 µM
cell viability [12]: 60±4%
Rate of NADH oxidation by HRP/H2O2 ([13]; HRP 2 μM, H2O2 100 μM): 867 μM (AA and NADH depletion)/CAPE (μM)/HRP (μM)/min
Rate of AA oxidation by HRP/H2O2 in the presence of GSH ([13]; with GSH): 10 μM GSH depletion/CAPE (μM)/HRP (μM)/min
Rate of NADH oxidation by HRP/H2O2 in the presence of GSH ([13]; with GSH): 5 μM GSH depletion/CAPE (μM)/HRP (μM)/min
cell viability [14]: 51±6%
GSH depleted per mole of CAPE, rat liver microsomes [15]: 0.5 mole GSH per one mole of CAPE
intracellular GSH depleted ([16]; CAPE 15 μM): 11±4%
intracellular GSH depleted ([16]; CAPE 50 μM): 19±2%
intracellular GSH depleted ([16]; CAPE 100 μM): 26±1%
intracellular GSH depleted ([16]; CAPE 200 μM): 54±1%
ROS formation [17]: no significant ROS was formed
cell viability [18]: 86±4%
increase of CAPE toxicity by 1-bromoheptane (BH) ([19]; CAPE 7.5 μM + BH 75 μM): 26%
enhancement of CAPE toxicity by dicoumarol ([19]; CAPE 7.5 μM + dicoumarol 10 μM): 39%
viability, CAPE incubated alone ([19]; CAPE 30 μM): 23±2%
stability of spectrum in solution (auto-oxidation) [20]: stable
IC50 [21]: 2.5 µM
cell viability [22]: 90±6%
ROS formation, CAPE + BH ([23]; BH 75 μM): 11±2 fold
ROS formation, CAPE + TF ([23]; CAPE 15 μM + TF 15 μM, 40 min): 5±1 fold
ROS formation, CAPE alone ([23]; CAPE 15 μM, 40 min): 8±1 fold
ROS formation ([23]; CAPE 15-300 μM, various time points): concentration- and time-dependent escalation in ROS formation
ROS formation, CAPE + CS ([23]; CS 15 μM): 4±1 fold
ROS formation, CAPE + DC ([23]; DC 10 μM): 12±2 fold
cell viability [24]: 88±3%
cell viability, tyrosinase shRNA transfected cells [25]: 87±5%
cell viability, untransfected cells [25]: 43±6%
apoptotic cell death [26]: 12.5±0.7%
increase in apoptotic cell death in comparison to untreated control cells [26]: 2.5 fold
cell viability [27]: 89±3%
intracellular GSH depleted ([28]; CAPE 15 μM): 3±2%
intracellular GSH depleted ([28]; CAPE 50 μM): 10±2%
intracellular GSH depleted ([28]; CAPE 100 μM): 13±3%
intracellular GSH depleted ([28]; CAPE 200 μM): 24±2%
